Bioassay records from PubChem.
Rows were chosen to be rich in hits. Some 2.3% of all compounds tested hit in one or more screens of this group.
TRPC6 inhibitor = mouse TRPC6 channel inhibition; hit rate 1.1% among 310,000; HEK293-TRPC6, membrane potential dye, ACh-evoked depolarization; hits give low values; B-score at 10 µM;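 active = B-score under library mean minus 3 SD, initial fluorescence not abnormally high, positive integrated signal ratio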;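 also: B-score derived from integrated fluorescence ratio over the kinetic read; more negative B-score means stronger inhibition of depolarization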
TRPC6 activator = activators of mouse TRPC6 channel | hit rate 0.13% among 310,000 | B-score at 10 µM | HEK293-TRPC6 membrane potential dye fluorescence; hits give high values | Q61143;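 active = B-score of the integrated fluorescence ratio above library mean plus 3 SD, and starting fluorescence ratio within library mean plus 5 SD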;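 also: higher score means more depolarization so channel activation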
TRPC4 agonist = TRPC4 (mouse) channel activation; Q9QUQ5; HEK293 TRPC4beta/mu-opioid, Fluo4 calcium fluorescence; hits give high values; B-score at 10 µM; hit rate 0.49% among 310,000; AID 2237;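 active = B-score above 5 SD of library B-scores, and initial fluorescence ratio not above library mean plus 5 SD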;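 also: positive B-score marks a calcium rise read as TRPC4 activation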
Target sequence (Q9QUQ5 whole entry, looked up): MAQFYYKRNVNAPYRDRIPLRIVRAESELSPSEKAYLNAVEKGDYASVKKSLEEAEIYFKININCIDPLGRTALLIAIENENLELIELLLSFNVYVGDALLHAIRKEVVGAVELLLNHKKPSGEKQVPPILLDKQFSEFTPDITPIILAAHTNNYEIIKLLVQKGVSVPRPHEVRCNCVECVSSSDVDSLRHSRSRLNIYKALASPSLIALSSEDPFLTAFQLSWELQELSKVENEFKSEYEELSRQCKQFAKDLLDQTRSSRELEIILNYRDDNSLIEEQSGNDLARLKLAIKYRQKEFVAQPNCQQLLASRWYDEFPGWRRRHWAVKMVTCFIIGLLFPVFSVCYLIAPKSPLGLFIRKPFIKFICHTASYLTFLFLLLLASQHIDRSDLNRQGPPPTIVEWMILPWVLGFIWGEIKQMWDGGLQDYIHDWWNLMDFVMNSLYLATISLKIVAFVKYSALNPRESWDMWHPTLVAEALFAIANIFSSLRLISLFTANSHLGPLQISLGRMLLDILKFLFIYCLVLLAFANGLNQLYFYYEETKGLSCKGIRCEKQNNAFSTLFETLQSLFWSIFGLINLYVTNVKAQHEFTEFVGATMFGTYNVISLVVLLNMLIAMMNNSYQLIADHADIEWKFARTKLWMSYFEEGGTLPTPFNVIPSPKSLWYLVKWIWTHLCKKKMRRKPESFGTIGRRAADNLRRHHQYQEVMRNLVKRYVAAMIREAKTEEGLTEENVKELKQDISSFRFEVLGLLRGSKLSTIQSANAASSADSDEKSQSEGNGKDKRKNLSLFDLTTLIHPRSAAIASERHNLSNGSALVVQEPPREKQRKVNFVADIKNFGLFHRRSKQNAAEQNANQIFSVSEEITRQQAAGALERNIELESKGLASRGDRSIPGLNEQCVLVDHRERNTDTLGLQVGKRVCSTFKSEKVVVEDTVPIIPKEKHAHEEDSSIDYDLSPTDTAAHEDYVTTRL
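Incubation: 45 min room-temperature Fluo4 loading, 110 s read / System: HEK293 cells stably co-expressing mouse TRPC4beta and mu-opioid receptor / Signal: Fluo4 fluorescence, kinetic / Control set: buffer (low) and maximal DAMGO (high) / Measure: integrated baseline-normalised fluorescence ratio, converted to per-well B score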
TRPC4 block = TRPC4 (mouse) channel inhibition; HEK293 TRPC4beta/mu-opioid, DAMGO-evoked Fluo4 calcium flux; hits give low values; B-score at 10 µM; hit rate 0.39% among 300,000;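 active = B-score over 3 SD under the library average, no early fluorescence shift, positive overall ratio signal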
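Assay system: HEK293 cells with stable TRPC4beta plus mu-opioid receptor expression; Probe or stimulus: DAMGO in two steps, submaximal then maximal; Dosing: single-point compound dosing; Measured by: Fluo4 calcium-dye fluorescence, kinetic read; Read-out basis: B score from integrated Fluo4 fluorescence ratio.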
TRPC4 potent = allosterically enhances the mouse TRPC4 cation channel. B-score at 10 µM. Q9QUQ5. HEK293 TRPC4beta/mu-opioid, DAMGO EC20, Fluo-4 Ca2+ flux; hits give high values. hit rate 0.42% among 310,000;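 active = B-score of calcium response area above 5 SD of library B-scores, with initial fluorescence ratio within 5 SD of library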
TRPC4 sel inh 2 = second check of whether TRPC6 inhibitors also affect mouse TRPC4. HEK293 TRPC4/MOR, membrane potential dye fluorescence; channel activated by saturating DAMGO dose. shares compounds with TRPC6 inhibitor. inhibition, % at 10 µM. hit rate 42% among 920;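 active = compounds whose fluorescence signal differed from control wells by over 3 SD, either direction, in both duplicate plates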
TRPC4 spec = selectivity of TRPC6 inhibitors: effect on mouse TRPC4 | hit rate 61% among 920 | activity change, negative = inhibition, % at 10 µM | HEK293 TRPC4/mu-opioid, membrane potential fluorescence | shares compounds with TRPC6 inhibitor | AID 2777;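 active = rise or fall in signal beyond 3 SD of buffer-only wells in both replicate plates, either sign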;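 also: integrated kinetic ratio of fluorescence range over baseline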
HEK293 MPD ctr 2-1 = second check of TRPC6 inhibitor effects in parental HEK293 cells | parental HEK293 membrane potential dye fluorescence; maximal acetylcholine challenge after compound addition | signal change vs control, % at 10 µM | AID 2779 | hit rate 31% among 920 | shares compounds with TRPC6 inhibitor;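 active = membrane potential signal moving either way by over 3 SD of the maximum-effect control, in both duplicate plates, meaning non-specific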
HEK293 MPD ctr-1 = counter-screen for TRPC6 inhibitors: effect in parental HEK293 cells. shares compounds with TRPC6 inhibitor. parental HEK293 membrane potential dye fluorescence. membrane potential signal change, % at 10 µM. hit rate 60% among 920. AID 2780;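 active = membrane potential signal shifting up or down by more than 3 SD of buffer-only wells, on both duplicate plates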
HEK293 MPD ctr-2 = parental HEK293 nonspecific activity of TRPC6 modulators. membrane potential dye fluorescence. hit rate 51% among 2,400. membrane potential signal change, % at 10 µM. shares compounds with TRPC6 inhibitor;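 active = membrane potential signal moves up or down beyond 5 SD from buffer-only wells, on both duplicate plates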
HEK293 MPD ctr 2-2 = second counter-screen for TRPC6 modulators: effect in parental HEK293 cells; hit rate 14% among 2,400; shares compounds with TRPC6 inhibitor; inhibition, % at 10 µM; membrane potential dye fluorescence; after compound, maximal acetylcholine stimulation;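 active = membrane potential signal drops by more than 5 SD from the mean control signal, in both duplicate plates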
TRPC4/MOR mod = selectivity of TRPC6 modulators against mouse TRPC4. percent change from control (negative = decrease, positive = increase), % at 10 µM. HEK293 TRPC4/mu-opioid, membrane potential fluorescence. hit rate 69% among 2,400. shares compounds with TRPC6 inhibitor;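 active = membrane potential signal moved up or down beyond 5 SD of buffer control wells, in both duplicate plates, actives on both sides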
TRPC4 ctr inh 2 = second check of whether TRPC6 modulators also affect mouse TRPC4. shares compounds with TRPC6 inhibitor. HEK293 TRPC4/mu-opioid, membrane potential dye fluorescence; stimulated with maximal-effect DAMGO. inhibition, % at 10 µM. hit rate 55% among 2,400;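 active = drop in membrane potential signal beyond 5 SD of the control wells in both duplicate plates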;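 also: TRPC4 counter screen for TRPC6 hits run under conditions tuned for TRPC6 not TRPC4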
TRPC6 inh conf = mouse TRPC6 inhibitor confirmation; shares compounds with TRPC6 inhibitor; HEK293-TRPC6, membrane potential dye, ACh-evoked depolarization; inhibition, % at 10 µM; hit rate 43% among 3,300;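 active = fluorescence ratio falls more than 5 SD below the full-stimulation control mean, in both duplicate runs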;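 also: integrated fluorescence ratio of peak minus minimum over baseline after agonist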
TRPC6 act conf = confirmation of mouse TRPC6 activators | shares compounds with TRPC6 inhibitor | HEK293-TRPC6 membrane potential dye fluorescence, FDSS | activation, % at 10 µM | hit rate 11% among 2,800 | AID 488961;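 active = ratio signal rise beyond 5 SD above unstimulated control wells' mean, seen in both duplicate runs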
Large screens that a line does not name were inactive (follow-up assays come after a bar, where shown).

COc1ccc(CNCCc2cccc(F)c2)c2ccccc12	TRPC4 agonist 57
CN1CCc2nc(SCC(=O)OC(C)(C)C)c(C#N)cc2C1	none
CC(O)CNc1ccc([N+](=O)[O-])c2cccnc12 (stereo not given)	none
CCN(CC)P(=O)(/C=C(\Cl)c1ccccc1)/C=C(\Cl)c1ccccc1	TRPC4 potent 17
COc1cc(OC)c(OC)cc1CNCCc1cccc(F)c1	none
c1ccc2c(N3CCNCC3)cccc2c1	none
O=[N+]([O-])c1ccc(N2CCNCC2)cc1NC1CC1	TRPC4 agonist 117
C[N+]1(C)C2CCC1CC(OC(=O)c1ccccc1)C2 (stereo not given)	none
Cc1[nH]c2ccccc2c1/C=N/O	none
CCOc1ccc(N2C(=O)/C(=C/c3ccco3)C(=O)NC2=S)cc1	none
COc1ccc2c(C)c(CC(=O)N3C[C@H]4C[C@@H](C3)c3cccc(=O)n3C4)c(=O)oc2c1	none
C[N+](C)(C)CC#CCN1CCCC1=O	TRPC6 inhibitor -5.94, TRPC4 agonist 86 | HEK293 MPD ctr-2 103.0% | HEK293 MPD ctr 2-2 60.5% | TRPC4/MOR mod 45.0% | TRPC4 ctr inh 2 inactive | TRPC6 inh conf 78.5%
CC(=O)N1CCN(c2ccc(N=Cc3c(O)n(-c4ccc(Cl)cc4)c(=O)[nH]c3=O)cc2)CC1	none
Cc1cccc(N2CCc3c2nc2ccccc2c3N)c1	TRPC6 inhibitor -13.7, TRPC4 block -7 | HEK293 MPD ctr-2 -192.0% | HEK293 MPD ctr 2-2 74.5% | TRPC4/MOR mod -49.0% | TRPC4 ctr inh 2 97.5% | TRPC6 inh conf 81.0% | TRPC6 act conf inactive
CCCN1CCC[C@@H]2Cc3[nH]ncc3C[C@H]21	none
O=C(NCCN1CCOCC1)c1ccc(Cl)nc1Cl	none
C[N+]12CCC(CC1)C(OC(=O)C(O)(c1ccccc1)c1ccccc1)C2 (stereo not given)	TRPC6 inhibitor -8.82 | TRPC4 sel inh 2 inactive | TRPC4 spec inactive | HEK293 MPD ctr 2-1 8.0% | HEK293 MPD ctr-1 inactive | TRPC6 inh conf 80.9% | TRPC6 act conf inactive
COc1cc2c(cc1OC)-c1c(OC)c(OC)cc3c1[C@H](C2)[N+](C)(C)CC3	TRPC6 inhibitor -8.6 | HEK293 MPD ctr-2 -404% | HEK293 MPD ctr 2-2 63% | TRPC4/MOR mod -69% | TRPC4 ctr inh 2 64% | TRPC6 inh conf 60% | TRPC6 act conf inactive
N=Cc1c(O)n(-c2cccc(Cl)c2)c(=O)[nH]c1=O	none
Cc1c(C)c2ccc(OCC(=O)N3C[C@H]4C[C@@H](C3)c3cccc(=O)n3C4)c(C)c2oc1=O	none
c1ccc(-c2cc(-c3ccccc3)[n+](-c3ccccc3)c(-c3ccccc3)c2)cc1	TRPC4 potent 18
CN1[C@@H]2CC[C@H]1CC(OC(=O)C(CO)c1ccccc1)C2 (stereo not given in full)	TRPC6 inhibitor -6.9 | TRPC4 sel inh 2 inactive | TRPC4 spec inactive | HEK293 MPD ctr 2-1 -18% | HEK293 MPD ctr-1 inactive | TRPC6 inh conf 101% | TRPC6 act conf inactive
CCC(=NCCC(c1ccccc1)c1ccccc1)c1c(O)[nH]c(=O)[nH]c1=O	none
CC(Cc1ccccc1Sc1ccccc1O)N(C)C (stereo not given)	TRPC6 inhibitor -9.38, TRPC4 block -7 | TRPC4 sel inh 2 37.0% | TRPC4 spec 54.9% | HEK293 MPD ctr 2-1 inactive | HEK293 MPD ctr-1 12.4% | TRPC6 inh conf inactive
CCCCn1c(C)c(C(=O)OCC)c2c(CN3CCCC3)c(O)ccc21	TRPC6 inhibitor -5.44 | HEK293 MPD ctr-2 inactive | HEK293 MPD ctr 2-2 inactive | TRPC4/MOR mod inactive | TRPC4 ctr inh 2 58.5% | TRPC6 inh conf 47.5% | TRPC6 act conf inactive
C#CC[N+]1(C)[C@@H]2CC(OC(=O)C(CO)c3ccccc3)C[C@H]1C(O)C2 (stereo not given in full)	TRPC6 inhibitor -9.9 | TRPC4 sel inh 2 inactive | TRPC4 spec inactive | HEK293 MPD ctr 2-1 1.5% | HEK293 MPD ctr-1 inactive | TRPC6 inh conf 87% | TRPC6 act conf inactive
Cc1ccc(C(=O)NC2CC3CCC(C2)N3)cc1 (stereo not given)	TRPC4 block -5
C[N+]12CCC(CC1)C(C(O)(c1cccc(Cl)c1)c1cccc(Cl)c1)C2 (stereo not given)	none
CN(CCOc1ccc(C=C2C(=O)NC(=O)NC2=O)cc1)c1ccccn1	TRPC4 agonist 46, TRPC4 block -6
CC1(C)CN(S(=O)(=O)OCC(Cl)(Cl)Cl)C(=O)N1	none
